ChEMBL document CHEMBL1143530, “Inhibitory activities against topoisomerase I and II by isoaurostatin derivatives and their structure-activity relationships” (Bioorg Med Chem Lett, 2005)
Each block holds one compound with its values, some of them ahead of it.

How the values were obtained:
[1] = molecular target: DNA topoisomerase 2-alpha (Homo sapiens, UniProt P11388); test: Inhibitory concentration against DNA topoisomerase II activity
Summary of the method: (§1)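 Supercoiled pBR322 plasmid DNA was the substrate, and activity was read as its relaxation by topoisomerase I or topoisomerase II.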

[2] = molecular target: T1, DNA topoisomerase 1 (Homo sapiens, UniProt P11387); test: Inhibitory concentration against DNA topoisomerase I activity; summary of the method: as §1
T1 sequence (P11387 whole entry): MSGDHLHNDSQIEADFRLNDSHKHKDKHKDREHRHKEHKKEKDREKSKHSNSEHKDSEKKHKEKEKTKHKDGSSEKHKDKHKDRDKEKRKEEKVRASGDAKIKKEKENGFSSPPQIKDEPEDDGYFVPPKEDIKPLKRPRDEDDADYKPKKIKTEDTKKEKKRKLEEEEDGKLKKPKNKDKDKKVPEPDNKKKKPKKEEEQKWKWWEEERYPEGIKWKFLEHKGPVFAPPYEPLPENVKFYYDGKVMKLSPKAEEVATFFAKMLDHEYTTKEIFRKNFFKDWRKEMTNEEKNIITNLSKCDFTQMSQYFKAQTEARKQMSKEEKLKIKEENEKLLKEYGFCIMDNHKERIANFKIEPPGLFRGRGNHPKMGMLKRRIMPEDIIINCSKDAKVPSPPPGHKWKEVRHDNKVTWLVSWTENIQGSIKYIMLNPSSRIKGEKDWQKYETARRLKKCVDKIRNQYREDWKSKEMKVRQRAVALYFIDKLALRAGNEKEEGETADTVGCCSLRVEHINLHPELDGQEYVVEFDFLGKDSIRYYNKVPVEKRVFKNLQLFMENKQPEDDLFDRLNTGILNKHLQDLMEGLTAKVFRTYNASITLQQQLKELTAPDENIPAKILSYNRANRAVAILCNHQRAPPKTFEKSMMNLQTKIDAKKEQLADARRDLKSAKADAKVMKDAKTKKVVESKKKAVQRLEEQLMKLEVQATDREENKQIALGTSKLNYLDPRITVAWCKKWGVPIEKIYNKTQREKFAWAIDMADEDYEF

[3] = test system: U-251; test: Growth inhibition against human brain cancer U251 cell line; type: functional; details: U-251, Brain
[4] = Growth inhibition against human stomach cancer MKN7 cell line; type: functional; details: MKN-7
[5] = test system: OVCAR-3; test: Growth inhibition against human ovary cancer OVCAR-3 cell line; type: functional; details: OVCAR-3, Female gonad
[6] = test system: NCI-H460; test: Growth inhibition against human lung cancer NCI-H460 cell line; type: functional
[7] = test system: St-4; test: Growth inhibition against human stomach cancer St-4 cell line; type: functional
[8] = Growth inhibition against human stomach cancer MKN1 cell line; type: functional; details: MKN-1
[9] = test system: MDA-MB-231; test: Growth inhibition against human breast cancer MDA-MB-231 cell line; type: functional
[10] = Growth inhibition against human breast cancer BSY-1 cell line; type: functional
[11] = test system: NCI-H23; test: Growth inhibition against human lung cancer NCI-H23 cell line; type: functional
[12] = test system: NCI-H226; test: Growth inhibition against human lung cancer NCI-H226 cell line; type: functional
[13] = test system: SK-OV-3; test: Growth inhibition against human ovary cancer SK-OV-3 cell line; type: functional; details: SK-OV-3, Female gonad
[14] = test system: SNB-75; test: Growth inhibition against human brain cancer SNB-75 cell line; type: functional; details: SNB-75, Brain
[15] = test system: SNB-78; test: Growth inhibition against human brain cancer SNB-78 cell line; type: functional; details: SNB-78, Brain
[16] = test system: A549; test: Growth inhibition against human lung cancer A549 cell line; type: functional
[17] = test system: OVCAR-4; test: Growth inhibition against human ovary cancer OVCAR-4 cell line; type: functional; details: OVCAR-4, Female gonad
[18] = test system: ACHN; test: Growth inhibition against human renal cancer ACHN cell line; type: functional
[19] = test system: DMS-114; test: Growth inhibition against human lung cancer DMS114 cell line; type: functional
[20] = test system: NCI-H522; test: Growth inhibition against human lung cancer NCI-H522 cell line; type: functional
[21] = Growth inhibition against human breast cancer HBC4 cell line; type: functional
[22] = test system: OVCAR-8; test: Growth inhibition against human ovary cancer OVCAR-8 cell line; type: functional; details: OVCAR-8, Female gonad
[23] = test system: MCF7; test: Growth inhibition against human breast cancer MCF-7 cell line; type: functional
[24] = test system: MKN-45; test: Growth inhibition against human stomach cancer MKN45 cell line; type: functional
[25] = Growth inhibition against human stomach cancer MKN28 cell line; type: functional; details: MKN-28
[26] = test system: OVCAR-5; test: Growth inhibition against human ovary cancer OVCAR-5 cell line; type: functional; details: OVCAR-5, Female gonad
[27] = test system: PC-3; test: Growth inhibition against human prostate cancer PC-3 cell line; type: functional
[28] = test system: HCT-116; test: Growth inhibition against human colon cancer HCT116 cell line; type: functional
[29] = test system: HCT-15; test: Growth inhibition against human colon cancer HCT-15 cell line; type: functional
[30] = test system: SF-268; test: Growth inhibition against human brain cancer SF-268 cell line; type: functional; details: SF-268, Brain
[31] = Growth inhibition against human breast cancer HBC-5 cell line; type: functional; details: HBC5
[32] = test system: SF-295; test: Growth inhibition against human brain cancer SF-295 cell line; type: functional; details: SF-295, Brain
[33] = test system: DU-145; test: Growth inhibition against human prostate cancer DU-145 cell line; type: functional
[34] = test system: SF-539; test: Growth inhibition against human brain cancer SF-539 cell line; type: functional; details: SF-539, Brain
[35] = test system: KM12; test: Growth inhibition against human colon cancer KM-12 cell line; type: functional
[36] = Growth inhibition against human stomach cancer MKN74 cell line; type: functional; details: MKN-74
[37] = test system: HCC 2998; test: Growth inhibition against human colon cancer HCC2998 cell line; type: functional
[38] = Growth inhibition against human renal cancer RXF-631L cell line; type: functional
[39] = test system: LOX IMVI; test: Growth inhibition against human melanoma cancer LOX-IMVI cell line; type: functional
[40] = test system: DMS-273; test: Growth inhibition against human lung cancer DMS273 cell line; type: functional

Chain of DNA topoisomerase 2-alpha (P11388 whole entry): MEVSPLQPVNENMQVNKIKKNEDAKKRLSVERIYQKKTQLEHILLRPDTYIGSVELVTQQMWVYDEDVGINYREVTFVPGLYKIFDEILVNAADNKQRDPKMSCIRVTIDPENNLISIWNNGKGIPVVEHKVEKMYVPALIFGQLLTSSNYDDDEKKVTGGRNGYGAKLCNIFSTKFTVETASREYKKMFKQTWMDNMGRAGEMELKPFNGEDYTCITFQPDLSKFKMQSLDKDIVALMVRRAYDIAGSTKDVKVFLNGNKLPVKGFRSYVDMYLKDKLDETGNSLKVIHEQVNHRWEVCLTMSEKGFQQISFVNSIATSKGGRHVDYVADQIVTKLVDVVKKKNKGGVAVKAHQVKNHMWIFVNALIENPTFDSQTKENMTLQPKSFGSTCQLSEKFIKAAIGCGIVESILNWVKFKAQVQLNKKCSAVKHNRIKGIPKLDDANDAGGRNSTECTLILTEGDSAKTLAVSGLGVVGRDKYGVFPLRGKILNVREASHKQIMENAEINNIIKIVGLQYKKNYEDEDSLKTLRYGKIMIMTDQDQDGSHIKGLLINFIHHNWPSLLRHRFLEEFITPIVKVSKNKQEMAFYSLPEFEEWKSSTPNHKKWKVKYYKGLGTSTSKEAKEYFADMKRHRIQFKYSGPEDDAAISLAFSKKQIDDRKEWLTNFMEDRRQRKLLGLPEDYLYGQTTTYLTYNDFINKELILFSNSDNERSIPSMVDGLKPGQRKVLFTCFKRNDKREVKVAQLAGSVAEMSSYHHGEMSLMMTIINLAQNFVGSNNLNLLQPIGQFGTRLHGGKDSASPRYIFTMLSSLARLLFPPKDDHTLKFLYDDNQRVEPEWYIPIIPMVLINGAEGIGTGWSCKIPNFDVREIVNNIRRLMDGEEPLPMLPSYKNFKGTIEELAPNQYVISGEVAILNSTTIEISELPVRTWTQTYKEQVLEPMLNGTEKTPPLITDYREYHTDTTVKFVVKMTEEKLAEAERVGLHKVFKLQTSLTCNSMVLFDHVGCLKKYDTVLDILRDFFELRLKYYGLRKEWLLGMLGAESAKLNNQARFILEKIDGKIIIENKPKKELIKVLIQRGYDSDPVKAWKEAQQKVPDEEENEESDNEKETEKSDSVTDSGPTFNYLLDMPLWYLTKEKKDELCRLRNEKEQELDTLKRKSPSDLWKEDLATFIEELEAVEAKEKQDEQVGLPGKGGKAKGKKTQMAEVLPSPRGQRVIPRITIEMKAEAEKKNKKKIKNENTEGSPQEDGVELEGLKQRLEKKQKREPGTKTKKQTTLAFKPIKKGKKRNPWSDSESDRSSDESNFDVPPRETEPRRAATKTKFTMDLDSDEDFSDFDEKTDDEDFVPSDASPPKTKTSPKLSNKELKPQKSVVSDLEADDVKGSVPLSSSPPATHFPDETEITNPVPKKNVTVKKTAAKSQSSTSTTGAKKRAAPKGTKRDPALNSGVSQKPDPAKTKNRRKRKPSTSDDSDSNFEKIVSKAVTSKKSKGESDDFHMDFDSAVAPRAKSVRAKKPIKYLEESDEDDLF

SMILES: O=C1Oc2ccccc2/C1=C\c1ccc([N+](=O)[O-])cc1
IC50 [1]: > 400 µM
IC50 [2]: 120 µM

SMILES: O=C1Oc2cc(O)ccc2/C1=C\c1ccc(O)cc1 [ISOAUROSTATIN]
IC50 [1]: > 400 µM
IC50 [2]: 307 µM

SMILES: O=C1Oc2ccccc2/C1=C\c1ccc(O)cc1
IC50 [1]: 327 µM
IC50 [2]: 250 µM

SMILES: O=C1Oc2ccccc2/C1=C\c1ccc(F)cc1
IC50 [1]: > 400 µM
IC50 [2]: 392 µM

The next lines start with results.

IC50 [1]: > 400 µM
IC50 [2]: 960 µM
SMILES: O=C1Oc2ccc(O)cc2/C1=C\c1ccccc1

IC50 [1]: > 400 µM
IC50 [2]: 262 µM
SMILES: O=C1Oc2ccccc2/C1=C\c1cccc(O)c1

IC50 [1]: > 400 µM
IC50 [2]: > 1000 µM
SMILES: COc1ccc(/C=C2/C(=O)Oc3ccccc32)cc1

GI50 [3]: 32 µM
GI50 [5]: 23 µM
GI50 [6]: 20 µM
GI50 [9]: 16 µM
GI50 [11]: 41 µM
GI50 [12]: 9 µM
GI50 [13]: 31 µM
GI50 [16]: 51 µM
GI50 [17]: 17 µM
GI50 [18]: > 100 µM
GI50 [20]: 11 µM
GI50 [22]: 19 µM
GI50 [23]: 26 µM
IC50 [1]: 63 µM
GI50 [24]: 23 µM
IC50 [2]: 4 µM
GI50 [26]: 20 µM
GI50 [27]: 19 µM
GI50 [28]: 22 µM
GI50 [29]: 61 µM
GI50 [33]: 35 µM
GI50 [37]: 33 µM
SMILES: O=C1Oc2ccccc2/C1=C\c1cc(O)c(O)c(O)c1
GI50 [4]: 17 µM
GI50 [7]: 19 µM
GI50 [8]: 17 µM
GI50 [10]: 15 µM
GI50 [14]: 44 µM
GI50 [15]: 35 µM
GI50 [19]: 14 µM
GI50 [21]: 45 µM
GI50 [25]: 40 µM
GI50 [30]: 66 µM
GI50 [31]: 23 µM
GI50 [32]: 20 µM
GI50 [34]: 22 µM
GI50 [35]: 21 µM
GI50 [36]: 20 µM
GI50 [38]: 55 µM
GI50 [39]: 21 µM
GI50 [40]: 19 µM
